Laboratory results published in ChEMBL document CHEMBL1151765, “Rational design of substituted diarylureas: a scaffold for binding to G-quadruplex motifs” (J Med Chem, 2008).
Calls of active or inactive are those of the source. The rule behind the calls is not given here.

Columns and labels:
[1] = Stabilization of d[G3(T2AG3)3] sequence of F21T telomeric G-quadruplex DNA assessed as change in melting temperature at 1 uM by FRET assay relative to BRACO-19 in presence of calf thymus DNA
How it was run: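 F21T FRET melting with ligand at 1µM in the presence of calf thymus DNA competitor at increasing bp concentrations. Retained stabilization, from three experiments, normalized to the ligand's ΔTm with no competitor (100%) ± normalized sd.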

[2] = Stabilization of d[G3(T2AG3)3] sequence of F21T telomeric G-quadruplex DNA assessed as change in melting temperature at 1 uM by FRET assay
How it was run: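 Dual-labelled oligo (5′-FAM, 3′-TAMRA) at 400nM in FRET buffer (60mM KCl, K cacodylate, pH 7.4), heated to 85 °C for 10 min, cooled to room temperature. Ligand added from DMSO dilution. Excitation 450–495nm, emission 515–545nm, read every 0.5 °C from 30–100 °C. ΔTm from four experiments: averaged ligand Tm minus averaged buffer-control Tm, ± maximum sd.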

[3] = Binding affinity to biotin-labeled d[CGA2T2CGTCTC2GA2T2CG] sequence of duplex DNA by surface plasmon resonance analysis
How it was run: (§1)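 Streptavidin chip with 5′-biotinylated DNA immobilized to 350-400 RU; blank reference flow cell. Run in 10mM HEPES, 100mM KCl, 3mM EDTA, P20 surfactant, pH 7.3, 25°C. Ligand 1nM to 10µM (from 20mM DMSO stock) injected at 50µl/min for 5–10 min to steady state, then 10 min buffer dissociation; glycine pH 2.0 regeneration between cycles.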

[4] = Stabilization of d[(TA)2GC(TA)2T6(TA)2]GC(TA)2 sequence of duplex DNA assessed as change in melting temperature at 1 uM by FRET assay
How it was run: (§2)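 Dual-labelled FAM/TAMRA oligos at 400nM in 60mM KCl potassium cacodylate buffer, pH 7.4, heated to 85 °C for 10 min, then cooled. Ligand added to 1µM; buffer alone as negative control. Excitation 450–495nm, emission read at 515–545nm every 0.5 °C from 30–100 °C. ΔTm is ligand Tm minus control Tm, from four experiments ± maximum sd; c-kit1 curves fitted to sigmoids.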

[5] = Cytotoxicity against human WI38 cells after 96 hrs by SRB assay; type: cell-based; details: WI-38, 96 h
[6] = tested on: MCF7; test: Selectivity ratio of IC50 for human MCF7 cells to IC50 for human WI38 cells
[7] = species: Homo sapiens; test: Binding affinity to biotin-labeled human telomeric d[AG3(T2AG3)3] sequence by surface plasmon resonance analysis; how it was run: as §1
[8] = tested on: A549; test: Selectivity ratio of IC50 for human A549 cells to IC50 for human WI38 cells
[9] = Stabilization of d[C3G3CG3CGCGAG3AG4AG2] sequence of c-kit2 G-quadruplex DNA assessed as change in melting temperature at 1 uM by FRET assay; how it was run: as §2
[10] = target: T1, Telomerase reverse transcriptase (Homo sapiens, UniProt O14746); test: Inhibition of telomerase at 50 uM by TRAP-LIG assay relative to control
[11] = target: T1, Telomerase reverse transcriptase; test: Inhibition of telomerase by TRAP-LIG assay
[12] = Stabilization of d[AGAG3AG2GCGCTG3AG2AG3GCT] sequence of c-kit1 G-quadruplex DNA assessed as change in melting temperature at 1 uM by FRET assay; how it was run: as §2
[13] = tested on: MCF7; test: Cytotoxicity against human MCF7 cells after 96 hrs by SRB assay; type: functional, cell-based; details: MCF7, 96 h
[14] = tested on: A549; test: Cytotoxicity against human A549 cells after 96 hrs by SRB assay; type: functional, cell-based; details: A549, 96 h
[15] = Selectivity ratio of equilibrium binding constant K for human telomeric d[AG3(T2AG3)3] sequence to equilibrium binding constant K for d[CGA2T2CGTCTC2GA2T2CG] sequence of duplex DNA
[16] = tested on: MCF7; test: Cytotoxicity against human MCF7 cells assessed as population doubling at 5 uM after 1 week […] relative to control; type: functional
How it was run: (§3)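 MCF7 cells (1×10^5) treated with sub-cytotoxic ligand concentrations for 1 week, biweekly dosing. Cells counted by haemocytometer; population doublings n = (log Pn – log P0)/log2. Values normalized to vehicle control (100%) ± sd, two independent concentrations per ligand.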

[17] = Selectivity ratio of equilibrium binding constant K for d[(CG3)2CGCGAG3AG4] sequence of c-kit2 G-quadruplex DNA to equilibrium binding constant K for d[CGA2T2CGTCTC2GA2T2CG] sequence of duplex DNA
[18] = Binding affinity to biotin-labeled d[(AG3)2CGCTG3AG2AG3] sequence of c-kit1 G-quadruplex DNA by surface plasmon resonance analysis; how it was run: as §1
[19] = Selectivity ratio of equilibrium binding constant K for d[(AG3TG4)2A] sequence of c-myc G-quadruplex DNA to equilibrium binding constant K for d[CGA2T2CGTCTC2GA2T2CG] sequence of duplex DNA
[20] = tested on: MCF7; test: Cytotoxicity against human MCF7 cells assessed as cell senescence at 10 uM after 1 week by beta-galactosidase assay; type: functional
[21] = Binding affinity to biotin-labeled d[(AG3TG4)2A] sequence of c-myc G-quadruplex DNA by surface plasmon resonance analysis; how it was run: as §1
[22] = Binding affinity to biotin-labeled d[(CG3)2CGCGAG3AG4] sequence of c-kit2 G-quadruplex DNA by surface plasmon resonance analysis; how it was run: as §1
[23] = tested on: MCF7; test: Cytotoxicity against human MCF7 cells assessed as population doubling at 10 uM after 1 week […] relative to control; type: functional; how it was run: as §3
[24] = Selectivity ratio of equilibrium binding constant K for d[(AG3)2CGCTG3AG2AG3] sequence of c-kit1 G-quadruplex DNA to equilibrium binding constant K for d[CGA2T2CGTCTC2GA2T2CG] sequence of duplex DNA
[25] = tested on: MCF7; test: Cytotoxicity against human MCF7 cells assessed as cell senescence at 5 uM after 1 week by beta-galactosidase assay; type: functional
[26] = tested on: MCF7; test: Cytotoxicity against human MCF7 cells assessed as cell senescence at 3.5 uM after 1 week by beta-galactosidase assay; type: functional
[27] = tested on: MCF7; test: Cytotoxicity against human MCF7 cells assessed as population doubling at 3.50 uM after 1 week […] relative to control; type: functional; how it was run: as §3
[28] = tested on: MCF7; test: Cytotoxicity against human MCF7 cells assessed as population doubling at 2 uM after 1 week […] relative to control; type: functional; how it was run: as §3
[29] = tested on: MCF7; test: Cytotoxicity against human MCF7 cells assessed as cell senescence at 2 uM after 1 week by beta-galactosidase assay; type: functional
[30] = tested on: MCF7; test: Cytotoxicity against human MCF7 cells assessed as population doubling at 2.25 uM after 1 week […] relative to control; type: functional; how it was run: as §3
[31] = tested on: MCF7; test: Cytotoxicity against human MCF7 cells assessed as population doubling at 1 uM after 1 week […] relative to control; type: functional; how it was run: as §3
[32] = tested on: MCF7; test: Cytotoxicity against human MCF7 cells assessed as cell senescence at 2.25 uM after 1 week by beta-galactosidase assay; type: functional
[33] = tested on: MCF7; test: Cytotoxicity against human MCF7 cells assessed as population doubling at 1.75 uM after 1 week […] relative to control; type: functional; how it was run: as §3
[34] = tested on: MCF7; test: Cytotoxicity against human MCF7 cells assessed as cell senescence at 1.75 uM after 1 week by beta-galactosidase assay; type: functional

T1 sequence (O14746 whole entry): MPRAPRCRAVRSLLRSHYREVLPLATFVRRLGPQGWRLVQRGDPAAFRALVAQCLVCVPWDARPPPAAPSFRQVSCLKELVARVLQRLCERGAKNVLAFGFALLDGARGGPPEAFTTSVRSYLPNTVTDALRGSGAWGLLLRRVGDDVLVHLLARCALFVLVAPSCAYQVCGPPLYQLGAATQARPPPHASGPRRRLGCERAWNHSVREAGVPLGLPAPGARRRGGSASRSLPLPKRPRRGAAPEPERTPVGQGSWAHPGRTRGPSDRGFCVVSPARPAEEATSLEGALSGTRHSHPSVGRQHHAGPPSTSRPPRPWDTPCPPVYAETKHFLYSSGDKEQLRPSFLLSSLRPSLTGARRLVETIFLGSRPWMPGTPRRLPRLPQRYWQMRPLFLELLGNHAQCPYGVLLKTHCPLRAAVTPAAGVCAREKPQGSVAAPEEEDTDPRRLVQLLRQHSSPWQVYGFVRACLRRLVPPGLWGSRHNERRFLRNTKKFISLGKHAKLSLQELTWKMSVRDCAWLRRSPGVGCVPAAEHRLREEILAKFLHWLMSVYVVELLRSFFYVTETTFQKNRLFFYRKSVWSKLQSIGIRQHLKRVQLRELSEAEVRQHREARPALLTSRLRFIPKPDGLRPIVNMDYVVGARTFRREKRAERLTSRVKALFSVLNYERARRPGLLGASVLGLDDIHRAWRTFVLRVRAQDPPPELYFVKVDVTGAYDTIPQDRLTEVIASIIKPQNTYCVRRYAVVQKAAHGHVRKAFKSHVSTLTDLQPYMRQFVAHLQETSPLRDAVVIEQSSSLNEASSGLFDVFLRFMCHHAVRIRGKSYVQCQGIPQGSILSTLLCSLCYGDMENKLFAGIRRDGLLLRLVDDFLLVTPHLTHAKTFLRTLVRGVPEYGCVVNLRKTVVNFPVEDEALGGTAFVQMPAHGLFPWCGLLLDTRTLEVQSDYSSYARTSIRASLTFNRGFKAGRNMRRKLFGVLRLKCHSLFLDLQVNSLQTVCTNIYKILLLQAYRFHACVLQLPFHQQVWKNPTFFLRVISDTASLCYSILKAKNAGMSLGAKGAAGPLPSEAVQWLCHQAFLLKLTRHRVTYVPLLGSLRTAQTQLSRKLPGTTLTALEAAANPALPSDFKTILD

Compound | Activity [1] | change in melting temperature (ΔTm) [2] | KA [3] | change in melting temperature (ΔTm) [4] | IC50 [5] | Ratio IC50 [6] | KA [7] | Ratio IC50 [8] | change in melting temperature (ΔTm) [9] | EC50 [11] | change in melting temperature (ΔTm) [12] | IC50 [13] | IC50 [14] | other results
CN(C)c1ccc(Nc2c3ccc(NC(=O)CCN4CCCC4)cc3nc3cc(NC(=O)CCN4CCCC4)ccc23)cc1 | Active | 25.9 °C | 0.5 ×10⁶ /M | 11.2 °C | 10.7 µM | 4.3 | 31 ×10⁶ /M | 4.5 | 25.3 °C | 6.3 µM | 20.1 °C |  |  | Activity [10]: inactive
O=C(CCCN1CCCC1)Nc1cccc(NC(=O)c2ccc(NC(=O)Nc3ccc(C(=O)Nc4cccc(NC(=O)CCCN5CCCC5)c4)cc3)cc2)c1 |  | 3.3 °C |  | 5.5 °C | > 25 µM | 1.3 |  | 1.3 | 6.5 °C |  |  | 19.5 µM | 19.4 µM | 
C[n+]1ccc(-c2c3nc(c(-c4cc[n+](C)cc4)c4ccc([nH]4)c(-c4cc[n+](C)cc4)c4ccc([nH]4)c(-c4cc[n+](C)cc4)c4nc2C=C4)C=C3)cc1 |  |  |  |  |  |  |  |  |  |  |  |  |  | Activity [10]: inactive
O=C(CN1CCCC1)Nc1ccc(NC(=O)c2cccc(NC(=O)Nc3cccc(C(=O)Nc4ccc(NC(=O)CN5CCCC5)cc4)c3)c2)cc1 | Active | 7.9 °C | < 1 ×10³ /M |  | 16.4 µM |  | 1.4 ×10⁶ /M | 0.3 | 11.3 °C | > 50 µM | 3.6 °C | 14.4 µM | > 50 µM | Selectivity ratio [15]: > 400; Activity [16]: 92.2%; Selectivity ratio [17]: > 400; KA [18]: 2.1 ×10⁶ /M; Selectivity ratio [19]: > 400; Activity [20]: 1.7%; KA [21]: 14 ×10⁶ /M; KA [22]: 5.1 ×10⁶ /M; Activity [23]: 73.1%; Selectivity ratio [24]: > 400; inhibition [10]: 21%; Activity [25]: 1%
O=C(CCN1CCCCC1)Nc1ccc(NC(=O)c2cccc(NC(=O)Nc3cccc(C(=O)Nc4ccc(NC(=O)CCN5CCCCC5)cc4)c3)c2)cc1 | Active | 5.2 °C |  | 0.1 °C | > 50 µM |  |  | 1 | 7.1 °C |  | 7 °C | 5.1 µM | > 50 µM | Activity [26]: 1.33%; Activity [27]: 84.3%; Activity [28]: 89.2%; Activity [29]: 1.29%
C[n+]1ccc(-c2c3nc(c(-c4cc[n+](C)cc4)c4ccc([nH]4)c(-c4cc[n+](C)cc4)c4nc(c(-c5cc[n+](C)cc5)c5ccc2[nH]5)C=C4)C=C3)cc1 [TMPYP4 CHLORIDE] |  |  |  |  |  |  |  |  |  | 8.9 µM |  |  |  | 
O=C(CN1CCCC1)Nc1cccc(NC(=O)c2ccc(NC(=O)Nc3ccc(C(=O)Nc4cccc(NC(=O)CN5CCCC5)c4)cc3)cc2)c1 |  | 1.8 °C |  | 2.5 °C | > 50 µM | 1 |  | 1 | 2 °C |  | 0.7 °C | > 50 µM | > 50 µM | 
O=C(CCN1CCCC1)Nc1cc(NC(=O)Nc2cc(NC(=O)CCN3CCCC3)cc(C(=O)Nc3ccccc3)c2)cc(C(=O)Nc2ccccc2)c1 | Active | 13.3 °C |  |  | 16.2 µM | 0.5 |  | 0.4 | 12.9 °C |  | 4.9 °C | 32.4 µM | 41.5 µM | 
O=C(CCN1CCCC1)Nc1ccc(NC(=O)c2cccc(NC(=O)Nc3cccc(C(=O)Nc4ccc(NC(=O)CCN5CCCC5)cc4)c3)c2)cc1 | Active | 13.5 °C | < 1 ×10³ /M | 0.4 °C | 7.5 µM |  | 1.1 ×10⁶ /M |  | 18.7 °C | > 50 µM | 10.2 °C | 2.6 µM | 5.3 µM | Selectivity ratio [15]: > 400; Activity [30]: 66.5%; Selectivity ratio [17]: > 400; KA [18]: 1.4 ×10⁶ /M; Selectivity ratio [19]: > 400; KA [21]: 2.1 ×10⁶ /M; KA [22]: 5 ×10⁶ /M; Selectivity ratio [24]: > 400; Activity [31]: 110.4%; Activity [32]: 2.4%; Activity [33]: 109.6%; inhibition [10]: 6%; Activity [34]: 3.1%
